The source made the active and inactive calls. No cut-off for these calls is given here. Residues, ends and D or L forms follow the SMILES beside them. *: point of attachment. BODIPY(FL) = CC1=CC(C)=[N+]2C1=Cc1ccc(CCC(=O)*)n1[B-]2(F)F; Propyl(3-PMe3+) = C[P+](C)(C)CCC*; CH2CH2P(+)Me3 = C[P+](C)(C)CC*
Legend:
[1] = Drug uptake in nucleus of human MCF7 cells at 20 uM after 3 hrs by DAPI/rhodamine phalloidin staining-based fluorescence microscopic method; format: ADME, subcellular; conditions: mcf7, 3 h
Summary of the method: (§1)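 Peptides labelled at the N-terminus with BODIPY-Fl; MCF7 cells incubated with 20 μM labelled peptide by a modified literature protocol. Imaged by fluorescence microscopy with DAPI for nuclei and rhodamine phalloidin for cytoskeleton. Green, blue and red images were merged to localise the peptide. Free BODIPY ligand served as a control for green signal.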

[2] = Drug uptake in golgi apparatus of human MCF7 cells at 20 uM after 3 hrs by DAPI/rhodamine phalloidin staining-based fluorescence microscopic method; format: ADME, subcellular; conditions: mcf7, 3 h; summary of the method: as §1
[3] = Drug uptake in membrane containing structure of human MCF7 cells at 20 uM after 3 hrs by DAPI/rhodamine phalloidin staining-based fluorescence microscopic method; format: ADME, cell membranes; conditions: mcf7, 3 h
Summary of the method: (§2)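 MCF7 cells incubated with 20 μM BODIPY-Fl-labelled peptides (label coupled at the N-terminus) using a slightly modified literature protocol. Nuclei counterstained with DAPI and actin cytoskeleton with rhodamine phalloidin. Imaged by fluorescence microscopy; green, blue and red channels merged to localise peptide. Free BODIPY ligand served as control for green signal.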

[4] = Cytotoxicity against HEK293 cells assessed as cell viability at 256 uM after 24 hrs by Alamar blue assay relative to control; format: cell-based; conditions: human, read-out: Activity
Summary of the method: (§3)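 HEK 293 cells exposed to peptides (TFA salts, C-terminal amide, free N-terminus) at 256 and 512 μM; viability as percent, run in triplicate, reported as mean ± SEM.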

[5] = Hemolytic activity in horse erythrocytes at 512 uM after 1 hr relative to control; format: ADME, cell-based, Equus caballus, Erythrocyte; conditions: read-out: Activity
Summary of the method: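 Horse erythrocytes exposed to peptides (TFA salts, C-terminal amide, free N-terminus) at 512 μM; haemolysis as percent, triplicate determinations, reported as mean ± SEM.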

[6] = Cytotoxicity against HEK293 cells assessed as cell viability at 512 uM after 24 hrs by Alamar blue assay relative to control; format: cell-based; conditions: human, read-out: Activity; summary of the method: as §3
[7] = test system: Escherichia coli; experiment: Antibacterial activity against extended-spectrum beta-lactamases producing Escherichia coli clinical strain 64771 after overnight incubation by microbroth dilution assay; format: functional
[8] = Drug uptake in cytoplasm of human MCF7 cells at 20 uM after 3 hrs by DAPI/rhodamine phalloidin staining-based fluorescence microscopic method; format: ADME, subcellular; conditions: mcf7, 3 h; summary of the method: as §1
[9] = test system: MCF7; experiment: Binding affinity to actin in human MCF7 cells at 20 uM after 3 hrs by DAPI/rhodamine phalloidin staining-based fluorescence microscopic method; format: cell-based; summary of the method: as §2

Molecule	Drug uptake [1]	Drug uptake [8]	Activity [9]	also measured
CC1=CC(C)=[N+]2C1=Cc1ccc(CCC(=O)N[C@@H](CSCC[P+](C)(C)C)C(=O)N[C@@H](Cc3ccccc3)C(=O)N[C@@H](Cc3ccccc3)C(=O)N[C@@H](CSCC[P+](C)(C)C)C(=O)N[C@@H](Cc3ccccc3)C(=O)N[C@@H](Cc3ccccc3)C(=O)N[C@@H](CSCC[P+](C)(C)C)C(=O)N[C@@H](Cc3ccccc3)C(=O)N[C@@H](Cc3ccccc3)C(=O)N[C@@H](CSCC[P+](C)(C)C)C(N)=O)n1[B-]2(F)F.O=C([O-])C(F)(F)F.O=C([O-])C(F)(F)F.O=C([O-])C(F)(F)F.O=C([O-])C(F)(F)F ({BODIPY(FL)}-C(CH2CH2P(+)Me3)FFC(CH2CH2P(+)Me3)FFC(CH2CH2P(+)Me3)FFC(CH2CH2P(+)Me3)-NH2)	Active			Drug uptake [2]: Active
CC[C@H](C)[C@H](NC(=O)[C@H](Cc1c[nH]c2ccccc12)NC(=O)[C@H](CSCC[P+](C)(C)C)NC(=O)[C@H](Cc1c[nH]c2ccccc12)NC(=O)[C@H](Cc1c[nH]c2ccccc12)NC(=O)[C@H](CSCC[P+](C)(C)C)NC(=O)[C@H](CSCC[P+](C)(C)C)NC(=O)CCc1ccc2n1[B-](F)(F)[N+]1=C(C)C=C(C)C1=C2)C(=O)N[C@@H](CSCC[P+](C)(C)C)C(=O)N[C@@H](Cc1c[nH]c2ccccc12)C(N)=O.O=C([O-])C(F)(F)F.O=C([O-])C(F)(F)F.O=C([O-])C(F)(F)F.O=C([O-])C(F)(F)F ({BODIPY(FL)}-C(CH2CH2P(+)Me3)C(CH2CH2P(+)Me3)WWC(CH2CH2P(+)Me3)WIC(CH2CH2P(+)Me3)W-NH2)				Drug uptake [3]: Active
H-KRWWKWIRW-NH2				viability at 24 h, 256 µM [4]: 2%; hemolysis at 1 h, 512 µM [5]: 14.3%; viability at 24 h, 512 µM [6]: 0%; MIC [7]: 1.5 µM
CC[C@H](C)[C@H](NC(=O)[C@H](Cc1c[nH]c2ccccc12)NC(=O)[C@H](CSCCC[P+](C)(C)C)NC(=O)[C@H](Cc1c[nH]c2ccccc12)NC(=O)[C@H](Cc1c[nH]c2ccccc12)NC(=O)[C@H](CSCCC[P+](C)(C)C)NC(=O)[C@H](CSCCC[P+](C)(C)C)NC(=O)CCC1=[N+]2C(=Cc3c(C)cc(C)n3[B-]2(F)F)C=C1)C(=O)N[C@@H](CSCCC[P+](C)(C)C)C(=O)N[C@@H](Cc1c[nH]c2ccccc12)C(N)=O.O=C([O-])C(F)(F)F.O=C([O-])C(F)(F)F.O=C([O-])C(F)(F)F.O=C([O-])C(F)(F)F ({BODIPY(FL)}-C(Propyl(3-PMe3+))C(Propyl(3-PMe3+))WWC(Propyl(3-PMe3+))WIC(Propyl(3-PMe3+))W-NH2)	Not Active	Active	Active	
CC1=CC(C)=[N+]2C1=Cc1ccc(CCC(=O)N[C@@H](CSCCC[P+](C)(C)C)C(=O)N[C@@H](Cc3ccccc3)C(=O)N[C@@H](Cc3ccccc3)C(=O)N[C@@H](CSCCC[P+](C)(C)C)C(=O)N[C@@H](Cc3ccccc3)C(=O)N[C@@H](Cc3ccccc3)C(=O)N[C@@H](CSCCC[P+](C)(C)C)C(=O)N[C@@H](Cc3ccccc3)C(=O)N[C@@H](Cc3ccccc3)C(=O)N[C@@H](CSCCC[P+](C)(C)C)C(N)=O)n1[B-]2(F)F.O=C([O-])C(F)(F)F.O=C([O-])C(F)(F)F.O=C([O-])C(F)(F)F.O=C([O-])C(F)(F)F ({BODIPY(FL)}-C(Propyl(3-PMe3+))FFC(Propyl(3-PMe3+))FFC(Propyl(3-PMe3+))FFC(Propyl(3-PMe3+))-NH2)	Active		Active	
CC[C@H](C)[C@H](NC(=O)[C@H](Cc1c[nH]c2ccccc12)NC(=O)[C@H](CSCC[P+](C)(C)C)NC(=O)[C@H](Cc1c[nH]c2ccccc12)NC(=O)[C@H](Cc1c[nH]c2ccccc12)NC(=O)[C@H](CSCCC[P+](C)(C)C)NC(=O)[C@H](CSCC[P+](C)(C)C)NC(=O)CCc1ccc2n1[B-](F)(F)[N+]1=C(C)C=C(C)C1=C2)C(=O)N[C@@H](CSCCC[P+](C)(C)C)C(=O)N[C@@H](Cc1c[nH]c2ccccc12)C(N)=O.O=C([O-])C(F)(F)F.O=C([O-])C(F)(F)F.O=C([O-])C(F)(F)F.O=C([O-])C(F)(F)F ({BODIPY(FL)}-C(CH2CH2P(+)Me3)C(Propyl(3-PMe3+))WWC(CH2CH2P(+)Me3)WIC(Propyl(3-PMe3+))W-NH2)	Not Active	Active	Active	
